Measurements published in PMC6361670 (Small (Weinheim an der Bergstrasse, Germany), 2018).

What was measured:
HUVECs = assay: Cytotoxicity of QA-NH2 on HUVECs; format: cell-based, human; settings: 1 nM to 1 mM, 24 h, MTT
Outline: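 HUVECs were seeded at 10,000 cells per well on rat-tail collagen I; one group was pre-activated with 10 ng/mL TNF-α for 4 h. Test compound was added at 1 nM to 1 mM for 24 h. MTT (75 μg) was then added for 4 h, formazan was dissolved in 50% DMF/20% SDS at pH 5, and absorbance was read at 562 nm.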

[1] = system: E/P-selectin on activated HUVECs; assay: Competitive inhibition of FITC-labeled QA-NP binding to activated HUVECs; format: cell-based, human; settings: 30 min pre-incubation; flow cytometry
Outline: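 HUVECs (passage 4, EGM-2, on rat-tail collagen I) were activated with 10 ng/mL TNF-α for 4 h. Free ligand, anti-E-selectin or anti-P-selectin antibody, or unlabeled nanoparticles were pre-incubated for 30 min. FITC-labeled particles (0.2 mg/mL) were then added for 2 h at 37 °C. Cells were washed twice with PBS, trypsinized, resuspended in cold PBS, and read for FL-1 fluorescence (488/525 nm).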

[2] = system: subcutaneous MDA-MB-231 tumor xenografts; assay: Whole body and ex vivo fluorescence imaging of NP distribution; format: in vivo, female athymic nude mice; settings: ICG-labeled, tail vein, imaged over 24 h

Structure (SMILES) | effect on HUVEC proliferation (HUVECs) | QA-NP binding to activated HUVECs after pre-treatment with competitor [1] | tumor fluorescence in whole body imaging [2]
Nc1cc(NC(=O)[C@]2(O)C[C@@H](O)[C@@H](O)[C@H](O)C2)cc(C(=O)O)c1 [QA-NH2, 3-amino-5-((1S,3R,4S,5R)-1,3,4,5-tetrahydroxycyclohexane-1-carboxamido)benzoic acid] | no adverse effects | reduced | 
CC1(C)C(/C=C/C=C/C=C/C=C2\N(CCCCS(=O)(=O)O)c3ccc4ccccc4c3C2(C)C)=[N+](CCCCS(=O)(=O)[O-])c2ccc3ccccc3c21 [free ICG, indocyanine green] |  |  | did not show fluorescence in tumors at all time points
